Results: ChEMBL document CHEMBL1128543, “Computer-aided design and synthesis of 5-substituted tryptamines and their pharmacology at the 5-HT1D receptor: discovery of compounds with potential anti-migraine properties” (J Med Chem, 1995)

How the values were obtained:
Settings in all cases: Oryctolagus cuniculus
[1] = target: 5-hydroxytryptamine receptor 1D (Homo sapiens) (UniProt P28221); experiment: The compound was tested for intrinsic activity against 5-HT1D receptor
Method in brief: (§1)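 Rabbit saphenous vein rings (male New Zealand White; 4–5 mm) mounted on tungsten wires in Krebs–Henseleit buffer, pH 7.4, 37 °C, gassed with 95% O2/5% CO2, at 2 g passive force. Pretreated for 30 min with pargyline (500 μM) and phenoxybenzamine (0.3 μM), then washed. Cumulative 5-HT curve, then after 60 min a test agonist curve. Potency is p[A50]; α is test maximum/5-HT maximum; n ≥ 3.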

[2] = target: 5-hydroxytryptamine receptor 2A (Homo sapiens) (UniProt P28223)
Chain of 5-hydroxytryptamine receptor 2A (Homo sapiens) (P28223 whole entry): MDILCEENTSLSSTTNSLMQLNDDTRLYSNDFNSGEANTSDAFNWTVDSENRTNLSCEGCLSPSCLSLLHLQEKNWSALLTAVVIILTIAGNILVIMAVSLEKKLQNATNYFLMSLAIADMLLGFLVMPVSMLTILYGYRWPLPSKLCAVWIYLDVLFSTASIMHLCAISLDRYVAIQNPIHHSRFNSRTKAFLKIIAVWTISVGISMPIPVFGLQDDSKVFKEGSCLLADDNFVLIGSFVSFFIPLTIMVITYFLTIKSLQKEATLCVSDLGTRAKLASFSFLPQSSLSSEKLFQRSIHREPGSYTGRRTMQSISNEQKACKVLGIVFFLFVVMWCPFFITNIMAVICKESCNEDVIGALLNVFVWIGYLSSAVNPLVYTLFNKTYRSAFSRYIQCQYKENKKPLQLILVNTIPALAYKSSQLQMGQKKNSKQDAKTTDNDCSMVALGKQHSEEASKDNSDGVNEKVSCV

[3] = target: 5-hydroxytryptamine receptor 1D (Homo sapiens) (UniProt P28221); experiment: The compound was tested for binding affinity against 5-HT1D receptor; method in brief: as §1

Chain of 5-hydroxytryptamine receptor 1D (Homo sapiens) (P28221 whole entry): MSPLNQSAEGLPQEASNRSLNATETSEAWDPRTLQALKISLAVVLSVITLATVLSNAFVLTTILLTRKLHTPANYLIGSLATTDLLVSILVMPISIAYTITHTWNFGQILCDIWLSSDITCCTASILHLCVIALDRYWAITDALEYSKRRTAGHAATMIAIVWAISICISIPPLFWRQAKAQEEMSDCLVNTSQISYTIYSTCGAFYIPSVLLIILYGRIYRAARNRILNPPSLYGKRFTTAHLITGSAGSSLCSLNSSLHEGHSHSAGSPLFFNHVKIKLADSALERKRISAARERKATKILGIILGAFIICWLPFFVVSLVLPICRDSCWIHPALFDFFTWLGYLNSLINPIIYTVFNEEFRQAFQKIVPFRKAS

Compound | Intrinsic activity [1] | p[A50] [2] | p[A50] [3]
CN(C)CCc1c[nH]c2ccc(C[C@H]3CNC(=O)N3C)cc12 | 1 | < 4.5 | 7
CN(C)CCc1c[nH]c2ccc(CC3NC(=O)N(Cc4cccc(NC(=O)c5ccccc5)c4)C3=O)cc12 (stereo not drawn) | 0.55 | 5 | 6.3
C[C@@H](CO)NC(=O)[C@@H]1C=C2c3cccc4[nH]cc(c34)C[C@H]2N(C)C1 | 0.9 | – | 9
Cn1c(Cc2ccc3[nH]cc(CCN)c3c2)cn(Cc2ccccc2)c1=O | 0.95 | 6.3 | 7.1
CCCNC(=O)c1cccc(CN2C(=O)NC(Cc3ccc4[nH]cc(CCN)c4c3)C2=O)c1 (stereo not drawn) | 0.99 | 4.5 | 6.8
NCCc1c[nH]c2ccc(CCC3NC(=O)N(Cc4ccccc4)C3=O)cc12 (stereo not drawn) | 0.9 | < 4.5 | 6.7
NCCc1c[nH]c2ccc(CC3NC(=O)N(Cc4cccc(NC(=O)c5ccccc5)c4)C3=O)cc12 (stereo not drawn) | 0.85 | 4.6 | 7.3
CN1C(=O)N(Cc2ccccc2)C(=O)C1Cc1ccc2[nH]cc(CCN)c2c1 (stereo not drawn) | 1 | < 4.5 | 6
O=C(c1ccc(F)cc1)C1CCN(CCn2c(=O)[nH]c3ccccc3c2=O)CC1 | – | 9.1 | 6
CN(C)CCc1c[nH]c2ccc(CC3NC(=O)N(Cc4ccc(Oc5ccccc5)cc4)C3=O)cc12 (stereo not drawn) | 0.79 | 4.7 | 7.4
COc1ccc2[nH]cc(C3=CCNCC3)c2c1 | 0.89 | – | 7.1
CNCCc1c[nH]c2ccc(CCN3C(=O)CNC3=O)cc12 | 0.7 | < 4.5 | 6.7
CC(=O)Nc1cccc(CC2NC(=O)N(CCc3ccc4[nH]cc(CCN)c4c3)C2=O)c1 (stereo not drawn) | 0.7 | < 4.5 | 7
CN(C)CCc1c[nH]c2ccc(CC3NC(=O)N(Cc4ccccc4)C3=O)cc12 (stereo not drawn) | – | < 4.5 | 5.6
CN1C(=O)N(Cc2ccccc2)CC1Cc1ccc2[nH]cc(CCN)c2c1 (stereo not drawn) | – | 5 | 7.5
CN(C)CCc1c[nH]c2ccc(O)cc12 | 0.92 | 6.8 | 7.3
NCCc1c[nH]c2ccc(C(N)=O)cc12 | 0.84 | 5.9 | 8.1
CC(=O)Nc1ccc(CN2C(=O)NC(Cc3ccc4[nH]cc(CCN)c4c3)C2=O)cc1 (stereo not drawn) | 0.81 | – | 5.8
NCCc1c[nH]c2ccccc12 | 0.86 | 6.1 | 6.9
NCCc1c[nH]c2ccc(CC3NC(=O)N(CCc4ccccc4)C3=O)cc12 (stereo not drawn) | 0.67 | 4.5 | 6.7
O=C1CC2(CCCC2)CS(=O)(=O)N1CCCCN1CCN(c2ncccn2)CC1 | – | 5.1 | 4.9
NCCc1c[nH]c2ccc(CC3NC(=O)N(Cc4ccc(-c5ccccc5)cc4)C3=O)cc12 (stereo not drawn) | 0.6 | – | 6.7
CN(C)CCc1c[nH]c2ccc(CCN3C(=O)NC(Cc4ccc(NS(C)(=O)=O)cc4)C3=O)cc12 (stereo not drawn) | 0.6 | < 4.5 | 7.4
CNS(=O)(=O)Cc1ccc2[nH]cc(CCN(C)C)c2c1 | 0.83 | – | 6.6

Compound | Intrinsic activity [1] | p[A50] [2] | p[A50] [3]
CN(C)CCc1c[nH]c2ccc(CCC3NC(=O)N(Cc4ccccc4)C3=O)cc12 (stereo not drawn) | 0.2 | 5.9 | 6.3
O=C1CC2(CCCC2)CC(=O)N1CCCCN1CCN(c2ncccn2)CC1 | – | – | 4.5
O=C(CCCN1CCC2(CC1)C(=O)NCN2c1ccccc1)c1ccc(F)cc1 | – | 9.7 | 5.8
NCCc1c[nH]c2ccc(CC3NC(=O)N(Cc4ccc(C(=O)Nc5ccccc5)cc4)C3=O)cc12 (stereo not drawn) | 0.7 | 4.5 | 5.9
NCCc1c[nH]c2ccc(CC3NC(=O)N(CCCc4ccccc4)C3=O)cc12 (stereo not drawn) | 0.93 | < 4.5 | 6.6
COC(=O)c1ccc(CC2NC(=O)N(CCc3ccc4[nH]cc(CCN)c4c3)C2=O)cc1 (stereo not drawn) | 0.7 | < 4.5 | 7.3
CNCCc1c[nH]c2ccc(CCN3C(=O)NC(Cc4cccc(NC(C)=O)c4)C3=O)cc12 (stereo not drawn) | 0.6 | < 4.5 | 6.9
CNC(=O)c1cccc(CN2C(=O)NC(Cc3ccc4[nH]cc(CCN)c4c3)C2=O)c1 (stereo not drawn) | 0.71 | 4.3 | 5.8
Cc1ccc2[nH]cc(CCN)c2c1 | 1 | 6.2 | 6.1
CN(C)CCc1c[nH]c2ccc(CCN3C(=O)NC(Cc4ccc([N+](=O)[O-])cc4)C3=O)cc12 (stereo not drawn) | 0.6 | < 4.5 | 6.8
O=C1NCN(c2ccccc2)C12CCN(CC1COc3ccccc3O1)CC2 (stereo not drawn) | – | 6.2 | 5.1
CN(C)CCc1c[nH]c2ccc(CCN3C(=O)N[C@@H](Cc4ccc(NS(C)(=O)=O)cc4)C3=O)cc12 | 0.6 | < 4.5 | 7.4
CS(=O)(=O)Nc1ccc(C[C@H]2NC(=O)N(CCc3ccc4[nH]cc(CCN)c4c3)C2=O)cc1 | 0.7 | 5.3 | 7.1
CC(=O)Nc1cccc(CC2NC(=O)N(CCc3ccc4[nH]cc(CCN(C)C)c4c3)C2=O)c1 (stereo not drawn) | 0.6 | < 4.5 | 7.2
CS(=O)(=O)Nc1cccc(CC2NC(=O)N(CCc3ccc4[nH]cc(CCN)c4c3)C2=O)c1 (stereo not drawn) | 0.8 | < 4.5 | 7.2
NCCc1c[nH]c2ccc(CC3NC(=O)N(Cc4ccccc4)C3=O)cc12 (stereo not drawn) | 0.72 | 4 | 6.1
CN1C(=O)NC[C@@H]1Cc1ccc2[nH]cc(CCN)c2c1 | 0.88 | 5 | 6.9
NCCc1c[nH]c2ccc(CC3NC(=O)N(Cc4cccc(C(=O)Nc5ccccc5)c4)C3=O)cc12 (stereo not drawn) | 0.53 | 3.9 | 6.6
CCC(CO)NC(=O)[C@H]1C=C2c3cccc4c3c(cn4C)CC2N(C)C1 (stereo partly drawn) | 0.64 | – | 6.7
CS(=O)(=O)Nc1ccc(CC2NC(=O)N(CCc3ccc4[nH]cc(CCN)c4c3)C2=O)cc1 (stereo not drawn) | 0.8 | 5.2 | 7.4
CN1C(=O)NC(Cc2ccc3[nH]cc(CCN)c3c2)C1=O (stereo not drawn) | – | 4 | 4.8
CN(C)CCc1c[nH]c2ccc(CCN3C(=O)CNC3=O)cc12 | 0.5 | < 4.5 | 6.1
CN(C)CCc1c[nH]c2ccc(CC3NC(=O)N(CCc4ccccc4)C3=O)cc12 (stereo not drawn) | 0.39 | – | 6
NCCc1c[nH]c2ccc(CC3NC(=O)N(Cc4cccc(Oc5ccccc5)c4)C3=O)cc12 (stereo not drawn) | 0.79 | 4.7 | 7.4
